The values that follow come from ChEMBL document CHEMBL1142010, “Synthesis and in vitro antitrypanosomal activity of novel Nifurtimox analogues” (2005).

Type in all cases: functional
Experiment [1] deals with Trypanosoma cruzi. The experiment can be described thus: Percent of growth inhibition of Trypanosoma cruzi (Y strain) epimastigote forms at compound concentration of 1 mg/mL after incubation for 24 hr. Put shortly:
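Y-strain epimastigotes were grown at 28 °C in LIT medium with 10% heat-inactivated (56°, 30 min) fetal calf serum. Log-phase parasites, started at 2 × 10⁶/mL, were exposed to compound in DMSO (1% final). Growth and viability were read every 24 h by inverted microscopy, absorbance at 580 nm and Neubauer counts, in triplicate. Growth inhibition % is the mean of three experiments.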

In experiment [2] the test system is Trypanosoma cruzi. The experiment in a line: Percent of growth inhibition of Trypanosoma cruzi (Y strain) epimastigote forms at compound concentration of 10 mg/mL after incubation for 98 hr. Also noted: inhibition: dose or concentration left out as unconfirmed.
In experiment [3] the test system is Trypanosoma cruzi. The experiment can be described thus: Percent of growth inhibition of Trypanosoma cruzi (Y strain) epimastigote forms at compound concentration of 10 mg/mL after incubation for 48 hr. Also noted: inhibition: dose or concentration left out as unconfirmed.
Experiment [4] concerns Trypanosoma cruzi. The experiment in a line: Percent of growth inhibition of Trypanosoma cruzi (Y strain) epimastigote forms at compound concentration of 10 mg/mL after incubation for 24 hr. The arrangement: inhibition: dose or concentration left out as unconfirmed.
Experiment [5] concerns Trypanosoma cruzi. The experiment can be described thus: Percent of growth inhibition of Trypanosoma cruzi (Y strain) epimastigote forms at compound concentration of 100 mg/mL after incubation for 24 hr. The arrangement: inhibition: dose or concentration left out as unconfirmed.
Experiment [6] concerns Trypanosoma cruzi. The experiment in a line: Percent of growth inhibition of Trypanosoma cruzi (Y strain) epimastigote forms at compound concentration of 1 mg/mL after incubation for 48 hr. The arrangement: inhibition: dose or concentration left out as unconfirmed.
The subject of experiment [7] is Trypanosoma cruzi. The experiment can be described thus: Percent of growth inhibition of Trypanosoma cruzi (Y strain) epimastigote forms at compound concentration of 10 mg/mL after incubation for 72 hr. The arrangement: inhibition: dose or concentration left out as unconfirmed.
The subject of experiment [8] is Trypanosoma cruzi. The experiment can be described thus: Percent of growth inhibition of Trypanosoma cruzi (Y strain) epimastigote forms at compound concentration of 1 mg/mL after incubation for 72 hr. Also noted: inhibition: dose or concentration left out as unconfirmed.

The inhibition is the percentage by which the read-out fell short of the control. `O=C(/C=C/c1cccs1)NCc1ccccc1` registered an inhibition at 1000 µg/mL in the experiment with Trypanosoma cruzi [1] of 17.4%. The inhibition with Trypanosoma cruzi [2] is 13.2%; in the experiment on Trypanosoma cruzi [3], 22.5%; in the experiment on Trypanosoma cruzi [4] it was 17.4%; in the experiment with Trypanosoma cruzi [5], 39.1%; with Trypanosoma cruzi [6], 15%; in the experiment on Trypanosoma cruzi [7], 19.6%. This molecule also returned an inhibition with Trypanosoma cruzi [8] of 10.7%.
As to `O=C(/C=C/c1ccc([N+](=O)[O-])o1)Nc1nc2c(Cl)cccc2s1`, the inhibition at 1000 µg/mL with Trypanosoma cruzi [1] came to 26.1%. The inhibition was 50% in the experiment with Trypanosoma cruzi [2]; 42.5% in the experiment on Trypanosoma cruzi [3]; 21.7% in the experiment with Trypanosoma cruzi [4]; 100% with Trypanosoma cruzi [5]; 22.5% in the experiment on Trypanosoma cruzi [6]; 50% in the experiment with Trypanosoma cruzi [7]. Moreover, the inhibition with Trypanosoma cruzi [8] was 23.2%.
In turn, `O=C(/C=C/c1ccc([N+](=O)[O-])o1)NCc1ccccc1` registered an inhibition at 1000 µg/mL in the experiment with Trypanosoma cruzi [1] of 47.8%. Moreover, the inhibition turned out to be 100% in the experiment on Trypanosoma cruzi [2]; 100% in the experiment with Trypanosoma cruzi [3]; 100% in the experiment with Trypanosoma cruzi [4]; 100% with Trypanosoma cruzi [5]; 65% in the experiment with Trypanosoma cruzi [6]; 100% in the experiment on Trypanosoma cruzi [7]. In the experiment with Trypanosoma cruzi [8], this molecule came in with an inhibition of 71.4%.
For `CC(C)CNC(=O)/C=C/c1ccc([N+](=O)[O-])o1`, the inhibition at 1000 µg/mL in the experiment with Trypanosoma cruzi [1] amounted to 47.8%. In addition, the inhibition in the experiment with Trypanosoma cruzi [2] is 100%; in the experiment on Trypanosoma cruzi [3], 100%; in the experiment on Trypanosoma cruzi [4], 100%; in the experiment with Trypanosoma cruzi [5] it was 100%; in the experiment on Trypanosoma cruzi [6], 65%; in the experiment on Trypanosoma cruzi [7], 100%. For the same molecule, the inhibition in the experiment with Trypanosoma cruzi [8] turned out to be 69.6%.
Take `O=C(/C=C/c1ccc([N+](=O)[O-])o1)NCc1ccc2c(c1)OCO2`: in the experiment with Trypanosoma cruzi [1], the inhibition at 1000 µg/mL came out at 52.2%. Also, the inhibition turned out to be 100% with Trypanosoma cruzi [2]; 100% in the experiment with Trypanosoma cruzi [3]; 100% in the experiment on Trypanosoma cruzi [4]; 100% with Trypanosoma cruzi [5]; 67.5% with Trypanosoma cruzi [6]; 100% in the experiment with Trypanosoma cruzi [7]. The inhibition in the experiment on Trypanosoma cruzi [8] turned out to be 71.4%.
On to `O=C(/C=C/c1ccc([N+](=O)[O-])o1)NCc1ccc(Cl)cc1`, for which the inhibition at 1000 µg/mL in the experiment on Trypanosoma cruzi [1] amounted to 39.1%. For the same molecule, the inhibition came out at 100% in the experiment with Trypanosoma cruzi [3]; 100% in the experiment on Trypanosoma cruzi [4]; 100% in the experiment with Trypanosoma cruzi [5]; 60% in the experiment with Trypanosoma cruzi [6]; 100% in the experiment with Trypanosoma cruzi [7]; 67.8% in the experiment on Trypanosoma cruzi [8].
In the experiment on Trypanosoma cruzi [1], `O=C(/C=C/c1ccc([N+](=O)[O-])s1)NCc1ccccc1` came in with an inhibition at 1000 µg/mL of 26.1%. Moreover, the inhibition with Trypanosoma cruzi [2] came out at 55.9%; in the experiment with Trypanosoma cruzi [3], 47.5%; in the experiment on Trypanosoma cruzi [4], 30.4%; in the experiment with Trypanosoma cruzi [5] it was 100%; with Trypanosoma cruzi [7] it was 53.6%; with Trypanosoma cruzi [8], 25%.
For `O=C(/C=C/c1ccco1)NCc1ccccc1`, the inhibition at 1000 µg/mL with Trypanosoma cruzi [1] was determined as 8.7%. The inhibition in the experiment with Trypanosoma cruzi [2] worked out at 19.1%; with Trypanosoma cruzi [3], 32.5%; in the experiment with Trypanosoma cruzi [4], 21.7%; in the experiment on Trypanosoma cruzi [5], 39.1%; in the experiment with Trypanosoma cruzi [6] it was 5%; in the experiment on Trypanosoma cruzi [7], 28.6%. For the same molecule, in the experiment with Trypanosoma cruzi [8], the inhibition was found to be 5.36%.
Turning to `C[S+](C)[O-]` [DIMETHYL SULFOXIDE], at 1000 µg/mL the inhibition in the experiment with Trypanosoma cruzi [1] was 0%. Besides, the inhibition in the experiment with Trypanosoma cruzi [2], in the experiment on Trypanosoma cruzi [3], with Trypanosoma cruzi [4], in the experiment with Trypanosoma cruzi [5], in the experiment with Trypanosoma cruzi [6] and with Trypanosoma cruzi [7] was 0% throughout. The molecule further registered an inhibition in the experiment with Trypanosoma cruzi [8] of 0%.
`CC1CS(=O)(=O)CCN1/N=C/c1ccc([N+](=O)[O-])o1` (stereo not drawn) [NIFURTIMOX]: the inhibition at 1000 µg/mL was found to be 17.4% in the experiment with Trypanosoma cruzi [1], 20% in the experiment with Trypanosoma cruzi [6] and 19.6% in the experiment on Trypanosoma cruzi [8]. The inhibition at 10000 µg/mL in the experiment with Trypanosoma cruzi [2], in the experiment on Trypanosoma cruzi [3], in the experiment with Trypanosoma cruzi [4] and in the experiment with Trypanosoma cruzi [7] was 100% each time. The molecule further came in with an inhibition at 100000 µg/mL in the experiment on Trypanosoma cruzi [5] of 100%.
